Reference: ChEMBL document CHEMBL1134377, “New synthesis of benzo-delta-carbolines, cryptolepines, and their salts: in vitro cytotoxic, antiplasmodial, and antitrypanosomal activities of delta-carbolines, benzo-delta-carbolines, and cryptolepines” (J Med Chem, 2001)
pIC50: −log10 of the molar value. Structures can show the parent of a compound that is named as a salt.

Key:
[1] = In vitro cell survival assay on cancer KB cell lines; format: functional, cell-based, Homo sapiens
Outline: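 KB oral epidermoid carcinoma cells in MEM with 10% FCS, 25 000 cells/well; serial dilutions (DMSO or water) added at plating; 3 days at 37 °C, 5% CO2; viability by neutral red uptake 8-16 h, SDS lysis, absorbance 540 nm.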

L6 = assay: In vitro cytotoxicity against L6 cells; format: functional, cell-based, Rattus norvegicus
Plasmodium falciparum [2] = assay: Antiplasmodial activity against chloroquine-resistant Plasmodium falciparum K1; format: functional, organism-based
Outline: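 K1 strain kept in continuous culture on human erythrocytes. Asynchronous cultures (1% parasitemia, 1% final hematocrit) exposed to serial dilutions of drug (DMSO stocks; final DMSO ≤0.2%) for 24 h at 37 °C. 0.5 µCi [3H]hypoxanthine per well was then added for a further 24 h. Inhibition is incorporation versus untreated controls on the same plate. IC50 taken from concentration-response curves, mean ± SD of several independent experiments.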

Plasmodium falciparum [3] = assay: Selectivity index against Plasmodium falciparum; format: functional
Trypanosoma cruzi [4] = assay: Antitrypanosomal activity against (Trypanosoma cruzi) trypomastigotes (concentration of compound tested on trypomastigote motility); format: functional, organism-based
Outline: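 Tulahuen LacZ clone 4 trypomastigotes harvested from infected murine L6 muscle cell cultures; 2-fold drug dilutions from 200 to 1.5 µM, 48 h; motility scored by microscopy; value is concentration with no detectable motility effect, mean of 2 independent experiments.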

Trypanosoma cruzi [5] = assay: Antitrypanosomal activity against Trypanosoma cruzi amastigotes; format: functional, organism-based
Trypanosoma cruzi [6] = assay: Antitrypanosomal activity against Trypanosoma cruzi epimastigotes; format: functional, organism-based
Trypanosoma cruzi [7] = assay: Index of selectivity was determined in Trypanosoma cruzi; format: functional
Outline: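 Ratio of IC50 on L6 cells to IC50 on intracellular amastigote proliferation of T. cruzi.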

[8] = In vitro cytotoxicity against L6 cells

Compound	pIC50 ([1]; Homo sapiens, KB)	pIC50 (L6; Rattus norvegicus, L6)	pIC50 (Plasmodium falciparum [2]; Plasmodium falciparum)	IS (Plasmodium falciparum [3])	pIC50 (Trypanosoma cruzi [4]; Trypanosoma cruzi)	pIC50 (Trypanosoma cruzi [5]; Trypanosoma cruzi)	pIC50 (Trypanosoma cruzi [6]; Trypanosoma cruzi)	IS (Trypanosoma cruzi [7])	pIC50 (L6; l6)	pIC50 (Plasmodium falciparum [2])	pIC50 (Trypanosoma cruzi [4])	pIC50 (Trypanosoma cruzi [5])	pIC50 (Trypanosoma cruzi [6])	pIC50 [8]	pIC50 ([1]; kb)
CCc1c2ccccc2[n+](C)c2c1[nH]c1ccccc12	5.82														
Cc1cc[nH]c2c3ccccc3nc1-2		4.08	4.34	1.8	4.00	4.98	5.18	7.9							
C[n+]1cccc2[nH]c3ccccc3c21.O=S(=O)([O-])C(F)(F)F				>100				>1	< 3.82	5.82	4.00	3.70	< 3.52		
CC(C)c1c2nc3ccccc3c-2[nH]c2ccccc12	4.24														
c1ccc(-c2cc[nH]c3c4ccccc4nc2-3)cc1		4.84	4.41	0.4	4.60	4.92	4.95	1.2							
Cn1cccc2nc3ccccc3c1-2		< 3.66	5.66	>100	3.70	3.59	< 3.26	>1							
Cc1c2nc3ccccc3c-2n(C)c2ccccc12	6.28	5.43	7.00	41.9											
Cc1c2ccccc2[n+](C)c2c1[nH]c1ccccc12	6.38														
c1ccc(-c2c[nH]c3c4ccccc4nc-3c2-c2ccccc2)cc1		< 3.81	3.59	>0.6	4.00	3.96	< 3.51	>1.5							
CCc1cc[nH]c2c3ccccc3nc1-2		4.35	4.18	0.7	4.30	4.91	4.67	3.7							
c1csc(-c2cnc3c(c2)[nH]c2ccccc23)c1		4.27	4.77	3.2	3.70	5.08	5.17	6.4							
Clc1c2nc3ccccc3c-2[nH]c2ccccc12			4.13	1.7	4.30	5.17	5.20	6.4						4.36	
Nc1ccccc1-c1cc[nH]c2c3ccccc3nc1-2		4.79	4.62	0.7	4.30	4.72	4.46	0.9							
c1ccc(-c2c3nc4ccccc4c-3[nH]c3ccccc23)cc1	< 4.00														
Nc1ccccc1-c1c[nH]c2c3ccccc3nc-2c1		4.84	4.53	0.5	4.30	4.95	4.98	1.3							
c1ccc2c(c1)[nH]c1cccnc12		3.64	3.98	2.2	4.00	4.63	4.63	9.7							
C[n+]1cccc2[nH]c3ccccc3c21.[Cl-]		< 3.64	5.80	> 138	3.70	3.72	3.37	>1							
CC(C)c1c2ccccc2[n+](C)c2c1[nH]c1ccccc12.O=S(=O)([O-])C(F)(F)F		4.82	5.89	12.6	4.90	5.48	6.14	4.6							5.19
CC(C)c1c2ccccc2[n+](C)c2c1[nH]c1ccccc12	5.03														
O=C(c1c2nc3ccccc3c-2[nH]c2ccccc12)c1c2nc3ccccc3c-2[nH]c2ccccc12		4.82	5.19	2.4	4.00	5.24	< 3.70	2.7							

Compound	pIC50 ([1]; Homo sapiens, KB)	pIC50 (L6; Rattus norvegicus, L6)	pIC50 (Plasmodium falciparum [2]; Plasmodium falciparum)	IS (Plasmodium falciparum [3])	pIC50 (Trypanosoma cruzi [4]; Trypanosoma cruzi)	pIC50 (Trypanosoma cruzi [5]; Trypanosoma cruzi)	pIC50 (Trypanosoma cruzi [6]; Trypanosoma cruzi)	IS (Trypanosoma cruzi [7])	pIC50 (L6; l6)	pIC50 (Plasmodium falciparum [2])	pIC50 (Trypanosoma cruzi [4])	pIC50 (Trypanosoma cruzi [5])	pIC50 (Trypanosoma cruzi [6])	pIC50 [8]	pIC50 ([1]; kb)
CCc1c2ccccc2[n+](C)c2c1[nH]c1ccccc12.O=S(=O)([O-])C(F)(F)F		5.17	6.32	14.1	4.30	6.41	6.47	17.4							
CCc1c2nc3ccccc3c-2n(C)c2ccccc12	6.15	5.23	5.96	5.5	5.20	6.74	5.49	33							
Cc1c2nc3ccccc3c-2[nH]c2ccccc12	4.40	4.72	4.13	0.25	4.60	5.33	5.41	4							
CC(C)c1c2nc3ccccc3c-2n(C)c2ccccc12	5.19	4.62	5.66	10.6											
C[n+]1c2ccccc2cc2[n-]c3ccccc3c21 [CRYPTOLEPINE]	5.82														
Oc1ccc2[nH]c3cccnc3c2c1		3.63	4.25	4.2	3.70	3.91	3.89	1.9							
Cc1c2ccccc2[n+](C)c2c1[nH]c1ccccc12.O=S(=O)([O-])C(F)(F)F		5.85	7.21	22.5	4.90	7.13	6.52	18.9							6.24
c1ccc(-c2cc[nH]c3c4ccccc4nc2-3)nc1		4.12	4.48	2.3	4.60	4.73	4.23	4							
c1ccc2nc(-c3cc[nH]c4c5ccccc5nc3-4)ccc2c1		4.38	4.79	2.6	4.00	5.19	4.58	6.5							
c1ccc(-c2c[nH]c3c4ccccc4nc-3c2)nc1		3.69	4.66	9.2	4.30	4.68	4.30	9.8							
C[n+]1c2ccccc2c(-c2ccccc2)c2[nH]c3ccccc3c21.O=S(=O)([O-])C(F)(F)F		5.17	5.96	6.2	4.90	6.06	6.27	7.7							
C[n+]1c2ccccc2cc2[n-]c3ccccc3c21 [CRYPTOLEPINE HYDROCHLORIDE]															5.76
Cn1c2c3ccccc3nc-2c(-c2ccccc2)c2ccccc21	6.12	5.26	5.96	5.5	5.82	6.47	6.64	16.6							
Cc1c(-c2ccccc2)c[nH]c2c3ccccc3nc1-2		4.67	4.63	0.9	5.20	5.72	5.64	11.2							
C[n+]1c2ccccc2cc2[nH]c3ccccc3c21.O=S(=O)([O-])C(F)(F)F		5.09	6.48	24.5	4.30	6.90	5.89	64.8							
c1ccc2nc(-c3c[nH]c4c5ccccc5nc-4c3)ccc2c1		4.64	4.85	1.6		5.48	4.73	6.9							
CCc1c2nc3ccccc3c-2[nH]c2ccccc12	4.40	4.67	4.51	0.7	5.20	5.24	5.55	3.8							
c1ccc(-c2c[nH]c3c4ccccc4nc-3c2)cc1		4.43	3.89	0.3	3.70	5.07		4.3							
c1csc(-c2ccnc3c2[nH]c2ccccc23)c1		5.74	4.83	0.12	3.70	5.74	4.95	1							
c1ccc2nc3c(cc2c1)[nH]c1ccccc13 [QUINDOLINE]	4.35	4.31	4.44	1.3	4.30	4.85	5.06	3.4							
